Measured values taken from ChEMBL document CHEMBL1221271, “6-Alkylquinolone-3-carboxylic acid tethered to macrolides synthesis and antimicrobial profile” (2010).
In brackets after ≈: the same amount, converted by molar mass.

Columns and labels:
Assay type in all cases: functional
Staphylococcus aureus [1] = test: Antimicrobial activity against macrolide, licosamide streptogramin-resistant Staphylococcus aureus 90265/97 by broth microdilution method
Outline: (§1)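 MIC determined by the standard broth microdilution method; values reported in mg/L. Reference macrolide antibiotics were tested alongside as comparators.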

Streptococcus pyogenes [2] = test: Antimicrobial activity against Streptococcus pyogenes 166 GR-Micro by broth microdilution method
Outline: (§2)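 Standard broth microdilution assay. Read-out is the minimum inhibitory concentration, reported in mg/L.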

Streptococcus pneumoniae [3] = test: Antimicrobial activity against Streptococcus pneumoniae 58 spain by broth microdilution method; outline: as §2
Streptococcus pneumoniae [4] = test: Antimicrobial activity against Streptococcus pneumoniae 134 GR-M by broth microdilution method; outline: as §2
Staphylococcus aureus [5] = test: Antimicrobial activity against efflux-mediated macrolide-resistant Staphylococcus aureus PK1 by broth microdilution method; outline: as §1
Staphylococcus aureus [6] = test: Antimicrobial activity against Staphylococcus aureus ATCC 13709 by broth microdilution method; outline: as §1
Streptococcus pneumoniae [7] = test: Antimicrobial activity against Streptococcus pneumoniae SP030 by broth microdilution method; outline: as §2
Streptococcus pyogenes [8] = test: Antimicrobial activity against Streptococcus pyogenes Finland 2 by broth microdilution method; outline: as §1
Streptococcus pyogenes [9] = test: Antimicrobial activity against macrolide-resistant Streptococcus pyogenes Finland 2 by broth microdilution method; outline: as §1
Haemophilus influenzae = test: Antimicrobial activity against Haemophilus influenzae ATCC 49247 by broth microdilution method; outline: as §2
Streptococcus pyogenes [10] = test: Antimicrobial activity against Streptococcus pyogenes 3565 by broth microdilution method; outline: as §2

| SMILES | MIC (Staphylococcus aureus [1]) [µg/mL] | MIC (Streptococcus pyogenes [2]) [µg/mL] | MIC (Streptococcus pneumoniae [3]) [µg/mL] | MIC (Streptococcus pneumoniae [4]) [µg/mL] | MIC (Staphylococcus aureus [5]) [µg/mL] | MIC (Staphylococcus aureus [6]) [µg/mL] | MIC (Streptococcus pneumoniae [7]) [µg/mL] | MIC (Streptococcus pyogenes [8]) [µg/mL] | MIC (Streptococcus pyogenes [9]) [µg/mL] | MIC (Haemophilus influenzae) [µg/mL] | MIC (Streptococcus pyogenes [10]) [µg/mL] |
| --- | --- | --- | --- | --- | --- | --- | --- | --- | --- | --- | --- |
| CCOC(=O)CCCCCOCC#Cc1ccc2c(c1)c(=O)c(C(=O)OCC)cn2CC | > 64 | > 64 | 64 (≈ 145 µM) | 64 (≈ 145 µM) | > 64 | > 64 | 16 (≈ 36.2 µM) | > 64 | > 64 | > 64 | 8 (≈ 18.1 µM) |
| CCn1cc(C(=O)O)c(=O)c2cc(C#CCOCCCCCC(=O)O)ccc21 | > 64 | > 64 | > 64 | > 64 | > 64 | > 64 | > 64 | > 64 |  | > 64 | > 64 |
| CCOC(=O)CCCCOCC#Cc1ccc2c(c1)c(=O)c(C(=O)OCC)cn2CC | > 64 | > 64 | > 64 | > 64 | > 64 | > 64 | > 64 | > 64 |  | > 64 | > 64 |
| CCn1cc(C(=O)O)c(=O)c2cc(C#CCOCCCCC(=O)O)ccc21 | > 64 | > 64 | 2 (≈ 5.39 µM) | > 64 | > 64 | > 64 | 1 (≈ 2.69 µM) | 16 (≈ 43.1 µM) | 16 (≈ 43.1 µM) | > 64 | 1 (≈ 2.69 µM) |
| CC[C@H]1OC(=O)[C@H](C)[C@@H](O[C@H]2C[C@@](C)(OC)[C@@H](OC(=O)CCCCCOCCCc3ccc4c(c3)c(=O)c(C(=O)O)cn4CC)[C@H](C)O2)[C@H](C)[C@@H](O[C@@H]2O[C@H](C)C[C@H](N(C)C)[C@H]2O)[C@](C)(O)C[C@@H](C)CN(C)[C@H](C)[C@@H](O)[C@]1(C)O | 0.25 (≈ 0.223 µM) | < 0.125 | < 0.125 | < 0.125 | 0.25 (≈ 0.223 µM) | 0.25 (≈ 0.223 µM) | < 0.125 | < 0.125 |  | 0.5 (≈ 0.446 µM) | < 0.125 |
| CC[C@H]1OC(=O)[C@H](C)[C@@H](O[C@H]2C[C@@](C)(OC)[C@@H](OC(=O)CCCCCOCCCc3ccc4c(c3)c(=O)c(C(=O)O)cn4CC)[C@H](C)O2)[C@H](C)[C@@H](O[C@@H]2O[C@H](C)C[C@H](N(C)C)[C@H]2O)[C@](C)(O)C[C@@H](C)CN(C)[C@H](C)[C@@H](OC)[C@]1(C)O | 2 (≈ 1.76 µM) | 0.5 (≈ 0.441 µM) | < 0.125 | 0.5 (≈ 0.441 µM) | 1 (≈ 0.881 µM) | 1 (≈ 0.881 µM) | < 0.125 | < 0.125 |  | 1 (≈ 0.881 µM) | < 0.125 |
| CC[C@H]1OC(=O)[C@H](C)[C@@H](O[C@H]2C[C@@](C)(OC)[C@@H](OC(=O)CCCCOCC#Cc3ccc4c(c3)c(=O)c(C(=O)O)cn4CC)[C@H](C)O2)[C@H](C)[C@@H](O[C@@H]2O[C@H](C)C[C@H](N(C)C)[C@H]2O)[C@](C)(O)C[C@@H](C)CN(C)[C@H](C)[C@@H](O)[C@]1(C)O | 4 (≈ 3.63 µM) | 1 (≈ 0.907 µM) | < 0.125 | 0.5 (≈ 0.454 µM) | 0.5 (≈ 0.454 µM) | 0.5 (≈ 0.454 µM) | < 0.125 | < 0.125 |  | 1 (≈ 0.907 µM) | < 0.125 |
| CC[C@H]1OC(=O)[C@H](C)[C@@H](O[C@H]2C[C@@](C)(OC)[C@@H](OC(=O)CCCCOCCCc3ccc4c(c3)c(=O)c(C(=O)O)cn4CC)[C@H](C)O2)[C@H](C)[C@@H](O[C@@H]2O[C@H](C)C[C@H](N(C)C)[C@H]2O)[C@](C)(O)C[C@@H](C)CN(C)[C@H](C)[C@@H](O)[C@]1(C)O | 4 (≈ 3.62 µM) | 0.25 (≈ 0.226 µM) | < 0.125 | 0.25 (≈ 0.226 µM) | 0.5 (≈ 0.452 µM) | 0.5 (≈ 0.452 µM) | < 0.125 | < 0.125 |  | 2 (≈ 1.81 µM) | < 0.125 |
| CC[C@H]1OC(=O)[C@H](C)[C@@H](O[C@H]2C[C@@](C)(OC)[C@@H](OC(=O)CCCCCOCC#Cc3ccc4c(c3)c(=O)c(C(=O)O)cn4CC)[C@H](C)O2)[C@H](C)[C@@H](O[C@@H]2O[C@H](C)C[C@H](N(C)C)[C@H]2O)[C@](C)(OC)C[C@@H](C)C(=O)[C@H](C)[C@@H](O)[C@]1(C)O | 8 (≈ 7.17 µM) | 2 (≈ 1.79 µM) | < 0.125 | 4 (≈ 3.59 µM) | 2 (≈ 1.79 µM) | 2 (≈ 1.79 µM) | < 0.125 | < 0.125 |  | 16 (≈ 14.3 µM) | < 0.125 |
| CC[C@H]1OC(=O)[C@H](C)[C@@H](O[C@H]2C[C@@](C)(OC)[C@@H](OC(=O)CCCCCOCCCc3ccc4c(c3)c(=O)c(C(=O)O)cn4CC)[C@H](C)O2)[C@H](C)[C@@H](O[C@@H]2O[C@H](C)C[C@H](N(C)C)[C@H]2O)[C@](C)(OC)C[C@@H](C)C(=O)[C@H](C)[C@@H](O)[C@]1(C)O | 4 (≈ 3.57 µM) | < 0.125 | < 0.125 | 1 (≈ 0.893 µM) | 2 (≈ 1.79 µM) | 2 (≈ 1.79 µM) | < 0.125 | < 0.125 |  | 8 (≈ 7.15 µM) | < 0.125 |
| CC[C@H]1OC(=O)[C@H](C)[C@@H](O[C@H]2C[C@@](C)(OC)[C@@H](O)[C@H](C)O2)[C@H](C)[C@@H](O[C@@H]2O[C@H](C)C[C@H](N(C)C)[C@H]2O)[C@](C)(O)C[C@@H](C)CN(C)[C@H](C)[C@@H](O)[C@]1(C)O [AZITHROMYCIN] | > 64 | > 64 | > 64 | > 64 | > 64 | 0.5 (≈ 0.668 µM) | < 0.125 | 16 (≈ 21.4 µM) | 16 (≈ 21.4 µM) | 1 (≈ 1.34 µM) | < 0.125 |
| CC[C@H]1OC(=O)[C@H](C)[C@@H](O[C@H]2C[C@@](C)(OC)[C@@H](O)[C@H](C)O2)[C@H](C)[C@@H](O[C@@H]2O[C@H](C)C[C@H](N(C)C)[C@H]2O)[C@](C)(OC)C[C@@H](C)C(=O)[C@H](C)[C@@H](O)[C@]1(C)O [CLARITHROMYCIN] | > 64 | > 64 | > 64 | > 64 | 32 (≈ 42.8 µM) | ≤ 0.125 | ≤ 0.125 | 4 (≈ 5.35 µM) | 4 (≈ 5.35 µM) | 8 (≈ 10.7 µM) | ≤ 0.125 |
| CC[C@H]1OC(=O)[C@H](C)C(=O)[C@H](C)[C@@H](O[C@@H]2O[C@H](C)C[C@H](N(C)C)[C@H]2O)[C@](C)(OC)C[C@@H](C)C(=O)[C@H](C)[C@H]2N(CCCCn3cnc(-c4cccnc4)c3)C(=O)O[C@]12C [TELITHROMYCIN] | < 0.125 | 16 (≈ 19.7 µM) | 0.25 (≈ 0.308 µM) | 0.25 (≈ 0.308 µM) | 0.125 (≈ 0.154 µM) | 0.25 (≈ 0.308 µM) | < 0.125 | 0.5 (≈ 0.616 µM) | 0.5 (≈ 0.616 µM) | 1 (≈ 1.23 µM) | < 0.125 |
